Measured values reported in PMC6644362 (ACS Omega, 2018).
“And” between values parts separate entries of the source, which are not always exact repeats. Equal entries are not always repeated.

Legend:
[1] = target: T1, recombinant human TK2 (Homo sapiens, UniProt O00142); test: Intrinsic tryptophan fluorescence; assay type: binding; settings: for Kd / ΔFmax: mean ± SD; for fa (fractional accessibility) / Ka (quenching constant of the accessible fraction): modified Stern–Volmer equation; for fractional initial accessible fluorescence: summary of Table 2, dTTP-bound or dTTP-free TK2; for quenching of the fluorescence emission on addition of ligand: titrated to dTTP-bound or dTTP-free TK2, 0.5–4000 μM
T1 sequence (O00142 56-265 limits assumed): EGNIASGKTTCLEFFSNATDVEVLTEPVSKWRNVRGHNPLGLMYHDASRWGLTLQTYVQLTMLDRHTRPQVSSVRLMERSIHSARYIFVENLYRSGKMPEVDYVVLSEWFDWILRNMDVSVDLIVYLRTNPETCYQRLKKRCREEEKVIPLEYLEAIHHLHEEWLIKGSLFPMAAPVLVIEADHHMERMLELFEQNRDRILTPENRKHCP

[2] = target: T1, recombinant human TK2; test: Isothermal titration calorimetry; assay type: binding
Outline: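 Calorimetry at 25 °C used 40 μM TK2 (dTTP-bound or dTTP-free) dialysed into 10 mM Tris/HCl pH 7.9, 1 mM MgCl2. Ligands were in dialysis buffer at 1–3 mM syringe concentration, also ATPγS into enzyme–dT/dC complexes. There was one 2 μL control injection, then 24 × 8 μL injections at 500 s intervals. Blanks were ligand into buffer and buffer into enzyme. Best-fit model per ligand; Kd = 1/KB.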

[3] = target: human recombinant dC kinase (dCK) (Homo sapiens, UniProt P27707); test: ITC titration of ATPγS to dCK in the presence and absence of dC; assay type: binding
human recombinant dC kinase (dCK), sequence (P27707 whole entry): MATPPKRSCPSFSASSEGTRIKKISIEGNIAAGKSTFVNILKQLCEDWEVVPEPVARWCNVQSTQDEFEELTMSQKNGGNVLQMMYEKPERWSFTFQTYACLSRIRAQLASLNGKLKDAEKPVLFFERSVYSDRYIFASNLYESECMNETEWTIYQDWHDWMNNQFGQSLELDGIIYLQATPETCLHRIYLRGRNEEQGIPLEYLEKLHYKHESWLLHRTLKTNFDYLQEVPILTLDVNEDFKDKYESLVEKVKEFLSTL

[4] = target: TK2; settings: feedback inhibition, enzyme kinetic experiments; cited from earlier work
[5] = Kd (equilibrium binding constant), dTTP-bound TK2, one-site specific binding model
[6] = Kd (equilibrium binding constant), dTTP-free TK2, one-site specific binding model
[7] = dTTP-bound TK2, 2 μM TK2, 21 °C
[8] = dTTP-bound TK2, one-site specific binding model
[9] = dTTP-free TK2, one-site specific binding model
[10] = read-out: Kd (equilibrium binding constant), dTTP-bound TK2, one-site specific binding model
[11] = titrated to E–dC complex, 25 °C
[12] = titrated to E–dT complex, 25 °C

## Nc1ccn([C@H]2C[C@H](O)[C@@H](CO)O2)c(=O)n1 [dC, deoxycytidine]
[1]; [5]
  Kd: 3.35 ± 0.81 µM
[1]; [6]
  Kd: 5.64 ± 1.2 µM
[1]; [7]
  fa (fractional accessibility): 0.29 ± 0.05
[1]; [8]
  ΔFmax: 19.86 ± 0.94
[1]; dTTP-free TK2, 21 °C
  fa (fractional accessibility): 0.40 ± 0.10
[1]; [9]
  ΔFmax: 67.5 ± 2.9
[1]
  fractional initial accessible fluorescence: 20–40%
  quenching of the fluorescence emission on addition of ligand: caused quenching
[2]; dTTP-bound enzyme, 25 °C
  ΔH (enthalpy changes): –23.4 ± 0.7 kcal/mol
  ΔS (entropy changes): –7.9 cal/mol/deg

## Cc1cn([C@H]2C[C@H](F)[C@@H](CO)O2)c(=O)[nH]c1=O [FLT, 3′-fluoro-2′,3′-dideoxythymidine]
[1]; [7]
  Ka (quenching constant of the accessible fraction): 0.14 ± 0.02 μM^–1
  fa (fractional accessibility): 0.24 ± 0.04
[1]; [8]
  ΔFmax: 17.81 ± 0.99
[1]; [10]
  Kd: 6.17 ± 1.35 µM
[1]
  fractional initial accessible fluorescence: 20–40%
  quenching of the fluorescence emission on addition of ligand: caused quenching

## Cc1cn([C@H]2C[C@H](O)[C@@H](COP(=O)(O)O)O2)c(=O)[nH]c1=O [dTMP, deoxythymidine monophosphate]
[1]; [7]
  Ka (quenching constant of the accessible fraction): 0.79 ± 0.04 μM^–1
  fa (fractional accessibility): 0.21 ± 0.02
[1]; [8]
  ΔFmax: 16.74 ± 0.53
[1]; [10]
  Kd: 1.53 ± 0.28 µM
[1]
  fractional initial accessible fluorescence: 20–40%
  quenching of the fluorescence emission on addition of ligand: caused quenching

## Nc1ncnc2c1ncn2[C@@H]1O[C@H](CO[P@](=O)(O)O[P@](=O)(O)O[P@@](=O)(O)S)[C@@H](O)[C@H]1O [ATPγS, adenosine 5′-(gamma-thio) triphosphate]
[3]; absence of dC
  binding to dCK alone (ITC): does not bind
[3]; presence of dC
  binding to the dCK–dC complex (ITC): bind
[2]; Kd (dissociation constant), titrated to E–dC complex, 25 °C
  Kd: 20 µM
[2]; Kd (dissociation constant), titrated to E–dT complex, 25 °C
  Kd: 0.93 µM
[2]; [11]
  ΔG (Gibbs free energy): –0.18 ± 0.01 kcal/mol
  ΔH (enthalpy changes): –7.5 ± 0.5 kcal/mol
  ΔS (entropy changes): –24.9 cal/mol/deg
[2]; titrated to E–dT complex
  binding constant: 1.1 × 10^6 M^–1
[2]; [12]
  ΔG (Gibbs free energy): –8.2 ± 0.1 kcal/mol
  ΔH (enthalpy changes): –19.4 ± 0.8 kcal/mol
  ΔS (entropy changes): –37.6 cal/mol/deg
[2]; titrated with either dTTP-bound or dTTP-free TK2
  ITC heat response / specific interaction: no heat response

## Cc1cn([C@H]2C[C@H](O)[C@@H](CO)O2)c(=O)[nH]c1=O [dT, thymidine]
[1]; [5]
  Kd: 3.26 ± 1.01 µM
[1]; [6]
  Kd: 13.3 ± 1.2 µM
[1]; [7]
  Ka (quenching constant of the accessible fraction): 0.16 μM^–1
  fa (fractional accessibility): 0.25 ± 0.01
[1]; dTTP-bound TK2, modified Stern–Volmer equation
  fa, fraction of the initial fluorescence accessible: 25%
[1]; [8]
  ΔFmax: 21.95 ± 1.25
[1]; dTTP-free TK2, 21 °C
  fa (fractional accessibility): 0.17 ± 0.02
[1]; [9]
  ΔFmax: 69.7 ± 3.1
[1]
  quenching of the fluorescence emission on addition of ligand: caused quenching
[2]; ITC
  binding constant, times higher than that of dC: 5 times
  binding constant, times higher than that of dTTP: 65 times
[2]; ITC, dTTP-bound enzyme
  binding affinity, times higher than that of dC: 3 times
[2]; Kd1 (high affinity), dTTP-bound enzyme, two-site binding model
  Kd: 0.55 µM
[2]; dTTP-bound enzyme, 25 °C
  ΔG (Gibbs free energy): –7.1 ± 0.2 kcal/mol
  ΔH (enthalpy changes): –72.7 ± 0.2 kcal/mol
  ΔS (entropy changes): –220 cal/mol/deg
[2]; read-out: Kd2 (lower affinity), dTTP-bound enzyme, two-site binding model
  Kd: 6.13 µM

## Cc1cn([C@H]2C[C@H](N=[N+]=[N-])[C@@H](CO)O2)c(=O)[nH]c1=O [AZT, 3′-Azido-2′,3′-dideoxythymidine]
[1]; [5]
  Kd: 6.94 ± 2.78 µM
[1]; [7]
  fa (fractional accessibility): 0.38 ± 0.04
[1]; [8]
  ΔFmax: 12.77 ± 1.34
[1]
  fractional initial accessible fluorescence: 20–40%
  quenching of the fluorescence emission on addition of ligand: caused quenching

## Nc1ccn([C@H]2C[C@H](O)[C@@H](COP(=O)(O)O)O2)c(=O)n1 [dCMP, deoxycytidine monophosphate]
[1]; [7]
  Ka (quenching constant of the accessible fraction): 0.42 ± 0.03 μM^–1
  fa (fractional accessibility): 0.21 ± 0.02
[1]; [8]
  ΔFmax: 19.74 ± 1.18
[1]; [10]
  Kd: 4.42 ± 0.99 µM
[1]
  fractional initial accessible fluorescence: 20–40%
  quenching of the fluorescence emission on addition of ligand: caused quenching

## Nc1ccn([C@H]2C[C@H](O)[C@@H](COP(=O)(O)OP(=O)(O)OP(=O)(O)O)O2)c(=O)n1 [dCTP, deoxycytidine triphosphate]
[2]; dTTP-free enzyme
  ITC heat changes in the isothermogram: no heat changes

## Cc1cn([C@H]2C[C@H](O)[C@@H](CO[P@](=O)(O)O[P@@](=O)(O)OP(=O)(O)O)O2)c(=O)[nH]c1=O [dTTP, deoxythymidine triphosphate]
[4]
  Ki: 2500 nM and ~2500 nM
[1]; [6]
  Kd: 3.64 ± 1.02 µM
[1]; dTTP-free TK2, 21 °C
  fa (fractional accessibility): 0.22 ± 0.01
[1]; [9]
  ΔFmax: 57.6 ± 2.9
[1]
  fractional initial accessible fluorescence: 20–40%
  quenching of the fluorescence emission on addition of ligand: caused quenching
[2]; Kd (dissociation constant), dTTP-free enzyme, 25 °C, Kd = 1/KB
  Kd: 36 µM and 35.7 µM
[2]; dTTP-free TK2
  binding constant: 2.8 × 10^4 M^–1
[2]; dTTP-free enzyme, 25 °C
  ΔG (Gibbs free energy): –6.0 ± 0.1 kcal/mol
  ΔH (enthalpy changes): 237.2 ± 0.2 kcal/mol
  ΔS (entropy changes): 816 cal/mol/deg
